Assays:
HaCaT [1] = assay: Antiproliferative activity against human HaCaT cells assessed as dispersed cells after 48 hrs by phase-contrast microscopic analysis; type: functional, cell-based
Method in brief: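 HaCaT keratinocytes (non-transformed human line) treated for 48 h, then dispersed cells counted by phase-contrast microscopy. Inhibition = (1 − test/control) × 100, from means of test (N = 3) versus control (N = 6–8). Significance by Student's t-test (P < 0.05). IC50 obtained by nonlinear regression.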

HaCaT [2] = assay: Cytotoxicity against human HaCaT cells assessed as LDH release at 2 uM after 4 hrs by UV method; type: functional
Method in brief: (§1)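 HaCaT cells exposed to test compound for 4 h at 37 °C. Extracellular LDH activity measured by UV method with pyruvate and NADH and reported in mU/mL (N = 3, SD < 10%). Vehicle control was 0.2% DMSO in culture medium. Brij 35 with ultrasound served as positive control. Significance versus vehicle at P < 0.05.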

[3] = tested on: Radical scavenging activity; assay: Antioxidant activity assessed as DPPH free radical scavenging activity; type: functional
Method in brief: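 Cell-free DPPH radical interaction: compound effect on DPPH absorbance read at 520 nm. Percent interaction = (1 − test absorbance/control absorbance) × 100, from mean of N = 3 versus control N = 8. EC50 is the concentration giving 50% decrease in DPPH absorbance. NDGA and α-tocopherol served as positive controls.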

HaCaT [4] = assay: Cytotoxicity against human HaCaT cells assessed as LDH release at 2 uM after 4 hrs by UV method relative to control; type: functional; method in brief: as §1

EC50 [3]	SMILES	IC50 (HaCaT [1])	Activity (HaCaT [2])	Activity (HaCaT [4])
–	COc1cc(O)c2c(=O)c3ccccc3n(C)c2c1	> 50 µM	–	–
–	CCn1c2ccccc2c(=O)c2c(O)cc(O)cc21	> 50 µM	–	–
> 500 µM	Cn1c2ccccc2c(=O)c2c(O)cc(O)cc21	0.6 µM	74.3 mU/ml	–
–	Cn1c2ccccc2c(=O)c2c(O)cccc21	> 50 µM	–	–
–	COc1cccc2c1c(=O)c1ccccc1n2C	> 50 µM	–	–
–	CCn1c2ccccc2c(=O)c2c(O)cccc21	> 50 µM	–	–
–	CCCn1c2ccccc2c(=O)c2c(O)cccc21	> 50 µM	–	–
–	CCCn1c2ccccc2c(=O)c2c(O)cc(O)cc21	> 50 µM	–	–
–	Cn1c2ccccc2c(=O)c2ccccc21	38.9 µM	–	–
–	Cc1cccc2c1c(=O)c1c(O)cc(O)cc1n2C	> 50 µM	–	–
> 500 µM	COc1ccc(CCn2c3ccccc3c(=O)c3c(O)cccc32)cc1	6.3 µM	74.6 mU/ml	–
> 500 µM	COc1ccc(CCn2c3ccccc3c(=O)c3c(O)cccc32)cc1OC	7 µM	–	–
–	COc1cc(CCn2c3ccccc3c(=O)c3c(O)cccc32)cc(OC)c1OC	45.5 µM	–	–
–	O=c1c2ccccc2n(CCCc2ccccc2)c2cccc(O)c12	> 50 µM	–	–
–	O=c1c2ccccc2n(CCCCc2ccccc2)c2cccc(O)c12	> 50 µM	–	–
–	CCOc1cc(O)c2c(=O)c3ccccc3n(CC)c2c1	> 50 µM	–	–
> 500 µM	O=c1c2ccccc2n(Cc2ccccc2)c2cc(O)cc(O)c12	3.7 µM	76.8 mU/ml	–

EC50 [3]	SMILES	IC50 (HaCaT [1])	Activity (HaCaT [2])	Activity (HaCaT [4])
–	O=c1c2ccccc2n(Cc2ccccc2)c2cc(OCc3ccccc3)cc(O)c12	> 50 µM	–	–
–	O=c1c2ccccc2n(CCCc2ccccc2)c2cc(O)cc(O)c12	40.5 µM	–	–
> 500 µM	COc1ccc(Cn2c3ccccc3c(=O)c3ccccc32)cc1OC	> 50 µM	–	–
–	CC(=O)CC(=O)n1c2ccccc2c(=O)c2ccccc21	27.8 µM	–	–
> 500 µM	CC(=O)CC(=O)n1c2ccccc2c(=O)c2c(O)cccc21	3.3 µM	74 mU/ml	–
> 500 µM	O=c1c2ccccc2n(Cc2ccccc2)c2cccc(O)c12	2.5 µM	74.9 mU/ml	–
> 500 µM	O=c1c2ccccc2n(Cc2ccccc2)c2cccc(OCc3ccccc3)c12	7.5 µM	72.1 mU/ml	–
–	O=c1c2ccccc2n(Cc2ccccc2)c2ccc(Cc3ccccc3)c(O)c12	13 µM	–	–
> 500 µM	O=c1c2ccccc2n(Cc2ccc([N+](=O)[O-])cc2)c2cccc(O)c12	1.8 µM	–	86.7 mU/ml
–	O=c1c2ccccc2n(CCc2ccccc2)c2cccc(O)c12	41.5 µM	–	–
> 500 µM	O=c1c2ccccc2n(CCc2ccc(O)cc2)c2cccc(O)c12	20.1 µM	–	–
> 500 µM	O=c1c2ccccc2[nH]c2cc(O)cc(O)c12	–	–	–
> 500 µM	O=c1c2ccccc2[nH]c2cccc(O)c12	> 50 µM	–	–
–	O=c1c2ccccc2n(Cc2ccccc2)c2ccccc12	> 50 µM	–	–
–	O=c1c2ccccc2[nH]c2ccccc12 [ACRIDONE]	> 50 µM	–	–
16.7 µM	O=C1c2c(O)cccc2Cc2cccc(O)c21 [ANTHRALIN]	–	–	122.8 mU/ml

SMILES	EC50 [3]	IC50 (HaCaT [1])	Activity (HaCaT [2])	Activity (HaCaT [4])
COc1cc2c(c3c1c(=O)c1ccccc1n3C)C=CC(C)(C)O2 [ACRONINE]	> 500 µM	3.2 µM	70.4 mU/ml	–

— ChEMBL document CHEMBL1287655, “Structure-activity relationship studies of acridones as potential antipsoriatic agents. 2. Synthesis and antiproliferative activity of 10-substituted hydroxy-10H-acridin-9-ones against human keratinocyte growth” (Eur J Med Chem, 2010)
